For data set [1], the system named is Mus musculus. Nature of the data set: Antialzheimer activity in 5XFAD mouse assessed as appearance of CAA in […] cortex at 600 ppm administered as rodent chow starting from 1.5 months and measured after 5 months by immunolabeling based confocal microscopic analysis. In kind it is functional, organism-based. The conditions noted are these: route po, time 3.5 months. In a few lines:
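5xFAD mice fed PLX3397 at 600 ppm in AIN-76A chow from 1.5 to 5 months of age; brain sections stained with Thio-S and immunolabeled for IBA1, imaged by confocal microscopy for vascular Thio-S deposits.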

Data set [2] concerns the target CDK9/cyclin T1 (Homo sapiens, UniProt P50750). Nature of the data set: Inhibition of CDK9/CyclinT1 (unknown origin). In kind it is protein-complex assay.
Data set [3] concerns the target Maternal embryonic leucine zipper kinase (Homo sapiens, UniProt Q14680). Nature of the data set: Inhibition of MELK (unknown origin).
Data set [4] has as its target Serine/threonine-protein kinase Chk1 (Homo sapiens, UniProt O14757). Nature of the data set: Inhibition of CHEK1 (unknown origin).
Data set [5] concerns Mus musculus. Description: Prevention of immune pathway related gene upregulation in 5XFAD mouse hippocampus assessed as percent change in Reads Per kilo base per Million mapped reads at 1200 ppm administered as rodent chow starting from 1.5 months and measured after 7 months by GO enrichment analysis. The class given is functional, tissue-based. The conditions noted are these: route po, time 5.5 months.

Data set [6] is described as follows: Effect on Itgax gene expression in 5XFAD mouse cortex at 1200 ppm administered as rodent chow starting from 1.5 months and measured after 7 months by RNA-Seq analysis (reference value: 1.746 to 3.999 RPKM). The conditions noted are these: route po, time 5.5 months, 4015 h. In kind it is functional.
Data set [7] in a line: Effect on Ctsz gene expression in wild type mouse hippocampus at 1200 ppm administered as rodent chow starting from 1.5 months and measured after 7 months by RNA-Seq analysis (reference value: 13.821 to 22.84 RPKM). In kind it is functional. The conditions noted are these: route po, time 5.5 months, 4015 h.
The nature of data set [8]: Effect on Clec7a gene expression in 5XFAD mouse hippocampus at 1200 ppm administered as rodent chow starting from 1.5 months and measured after 7 months by RNA-Seq analysis (reference value: 4.246 to 7.511 RPKM). The conditions noted are these: route po, time 5.5 months, 4015 h. In kind it is functional. The essentials:
(§1)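 WT and 5xFAD mice were treated with 1200 ppm PLX5622 chow or control chow from 1.5 to 7 months of age. Brains were microdissected into cortex, hippocampus and thalamus, and RNA was extracted from tissue powder. Whole-transcriptome RNA-Seq libraries were sequenced, with n = 4 per group per region (48 samples).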

Data set [9] in a line: Effect on Clec7a gene expression in wild type mouse cortex at 1200 ppm administered as rodent chow starting from 1.5 months and measured after 7 months by RNA-Seq analysis (reference value: 0 to 0.413 RPKM). The conditions noted are these: route po, time 5.5 months, 4015 h. The class given is functional. The essentials:
as §1

For data set [10], the target named is T1, Macrophage colony-stimulating factor 1 receptor (Mus musculus) (UniProt P09581).
T1 sequence (whole entry): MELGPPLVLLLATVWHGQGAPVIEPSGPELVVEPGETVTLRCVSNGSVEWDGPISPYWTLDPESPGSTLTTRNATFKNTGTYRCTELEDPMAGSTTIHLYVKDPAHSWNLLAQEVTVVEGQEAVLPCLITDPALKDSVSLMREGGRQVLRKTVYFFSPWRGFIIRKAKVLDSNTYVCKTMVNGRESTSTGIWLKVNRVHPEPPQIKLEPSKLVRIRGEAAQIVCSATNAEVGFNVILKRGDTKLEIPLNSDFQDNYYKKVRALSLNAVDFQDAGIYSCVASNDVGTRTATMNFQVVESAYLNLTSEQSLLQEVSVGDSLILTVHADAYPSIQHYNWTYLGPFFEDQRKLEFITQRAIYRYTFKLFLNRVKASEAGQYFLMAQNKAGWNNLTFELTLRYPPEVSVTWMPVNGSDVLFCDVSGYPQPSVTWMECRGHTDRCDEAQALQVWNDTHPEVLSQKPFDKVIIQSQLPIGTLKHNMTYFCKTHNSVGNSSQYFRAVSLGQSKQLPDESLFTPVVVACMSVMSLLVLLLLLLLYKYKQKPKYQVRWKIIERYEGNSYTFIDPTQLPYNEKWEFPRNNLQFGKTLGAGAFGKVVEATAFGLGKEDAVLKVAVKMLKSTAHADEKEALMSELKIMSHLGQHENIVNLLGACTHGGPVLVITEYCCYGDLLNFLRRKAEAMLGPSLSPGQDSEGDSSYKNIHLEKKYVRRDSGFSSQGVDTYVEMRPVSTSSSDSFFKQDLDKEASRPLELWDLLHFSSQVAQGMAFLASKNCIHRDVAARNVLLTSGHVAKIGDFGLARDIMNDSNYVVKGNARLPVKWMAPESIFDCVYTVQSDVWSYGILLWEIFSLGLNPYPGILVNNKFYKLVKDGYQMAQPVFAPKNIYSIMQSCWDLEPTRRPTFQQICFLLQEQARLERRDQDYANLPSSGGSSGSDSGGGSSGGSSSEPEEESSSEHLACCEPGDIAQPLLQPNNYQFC
Nature of the data set: In vivo inhibition of CSF1R in wildtype mouse assessed as iron reactivity by measuring hemosiderin intensity of prussian blue staining in […] cortex at 1200 ppm administered as rodent chow starting from 1.5 months and measured after 7 months by confocal microscopic analysis (reference value: 0.059 to 2.835 a.u.). The class given is functional. The conditions noted are these: route po, time 5.5 months. The essentials: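 Wild-type or 5xFAD mice fed PLX5622 (1200 ppm) in AIN-76A chow from 1.5 months of age, examined in 4- and 7-month-old cohorts. Brain sections stained with a Prussian blue kit per kit instructions to detect iron deposits (microbleeds).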

Data set [11] in a line: Toxicity in wildtype mouse assessed as number of closed arm entries at 1200 ppm administered as rodent chow for 10 to 24 weeks by Elevated plus maze test (reference value: 11 to 33). The conditions noted are these: in vivo, po, time 10-24 weeks.
A short description of data set [12]: Prevention of Dynll1 gene downregulation in 5XFAD mouse hippocampus assessed as percent change in Reads Per kilo base per Million mapped reads at 1200 ppm administered as rodent chow starting from 1.5 months and measured after 7 months by RNA-Seq analysis (reference value: 79.087 to 86.108 %). In kind it is functional. The conditions noted are these: route po, time 5.5 months, 4015 h.

The nature of data set [13]: Effect on Ctsd gene expression in 5XFAD mouse thalamus at 1200 ppm administered as rodent chow starting from 1.5 months and measured after 7 months by RNA-Seq analysis (reference value: 209.488 to 301.760 RPKM). In kind it is functional. The conditions noted are these: route po, time 5.5 months, 4015 h.
Data set [14] has as its system Mus musculus. Nature of the data set: Prevention of C1qc gene upregulation in 5XFAD mouse hippocampus at 1200 ppm administered as rodent chow starting from 1.5 months and measured after 7 months by Nanostring analysis. In kind it is functional, tissue-based. The conditions noted are these: route po, time 5.5 months.
Data set [15] has as its target Protein kinase C delta type (Homo sapiens, UniProt Q05655). Description: Inhibition of PRKCD (unknown origin).
Data set [16] deals with Dual specificity tyrosine-phosphorylation-regulated kinase 1A (Homo sapiens, UniProt Q13627). Nature of the data set: Inhibition of DYRK1A (unknown origin).
Data set [17] has as its system Mus musculus. Description: Prevention of Grn gene upregulation in 5XFAD mouse hippocampus at 1200 ppm administered as rodent chow starting from 1.5 months and measured after 7 months by Nanostring analysis. In kind it is functional, tissue-based. The conditions noted are these: route po, time 5.5 months.
Data set [18] concerns the target Homeodomain-interacting protein kinase 4 (Homo sapiens, UniProt Q8NE63). Nature of the data set: Inhibition of HIPK4 (unknown origin).

Active and inactive are the calls of the source. No cut-off for these calls is given here. Bounds are passed on as bounds.

Maternal embryonic leucine zipper kinase, sequence (Q14680 whole entry): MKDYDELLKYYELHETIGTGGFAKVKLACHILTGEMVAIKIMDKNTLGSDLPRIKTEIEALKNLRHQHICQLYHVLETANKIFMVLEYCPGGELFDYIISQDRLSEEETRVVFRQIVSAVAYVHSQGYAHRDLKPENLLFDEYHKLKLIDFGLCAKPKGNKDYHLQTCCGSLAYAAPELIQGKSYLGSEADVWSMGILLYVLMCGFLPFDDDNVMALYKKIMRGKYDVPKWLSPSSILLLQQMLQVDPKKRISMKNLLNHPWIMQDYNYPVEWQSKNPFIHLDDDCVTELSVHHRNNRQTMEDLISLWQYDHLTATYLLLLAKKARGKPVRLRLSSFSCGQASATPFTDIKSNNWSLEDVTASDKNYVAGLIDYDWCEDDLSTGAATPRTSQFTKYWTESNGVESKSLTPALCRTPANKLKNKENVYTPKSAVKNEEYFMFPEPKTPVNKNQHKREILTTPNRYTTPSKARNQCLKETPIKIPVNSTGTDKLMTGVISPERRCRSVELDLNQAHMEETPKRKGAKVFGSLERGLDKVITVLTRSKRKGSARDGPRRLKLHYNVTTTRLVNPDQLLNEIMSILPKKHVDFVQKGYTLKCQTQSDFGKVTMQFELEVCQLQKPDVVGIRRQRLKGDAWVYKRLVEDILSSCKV
Protein kinase C delta type, sequence (Q05655 whole entry): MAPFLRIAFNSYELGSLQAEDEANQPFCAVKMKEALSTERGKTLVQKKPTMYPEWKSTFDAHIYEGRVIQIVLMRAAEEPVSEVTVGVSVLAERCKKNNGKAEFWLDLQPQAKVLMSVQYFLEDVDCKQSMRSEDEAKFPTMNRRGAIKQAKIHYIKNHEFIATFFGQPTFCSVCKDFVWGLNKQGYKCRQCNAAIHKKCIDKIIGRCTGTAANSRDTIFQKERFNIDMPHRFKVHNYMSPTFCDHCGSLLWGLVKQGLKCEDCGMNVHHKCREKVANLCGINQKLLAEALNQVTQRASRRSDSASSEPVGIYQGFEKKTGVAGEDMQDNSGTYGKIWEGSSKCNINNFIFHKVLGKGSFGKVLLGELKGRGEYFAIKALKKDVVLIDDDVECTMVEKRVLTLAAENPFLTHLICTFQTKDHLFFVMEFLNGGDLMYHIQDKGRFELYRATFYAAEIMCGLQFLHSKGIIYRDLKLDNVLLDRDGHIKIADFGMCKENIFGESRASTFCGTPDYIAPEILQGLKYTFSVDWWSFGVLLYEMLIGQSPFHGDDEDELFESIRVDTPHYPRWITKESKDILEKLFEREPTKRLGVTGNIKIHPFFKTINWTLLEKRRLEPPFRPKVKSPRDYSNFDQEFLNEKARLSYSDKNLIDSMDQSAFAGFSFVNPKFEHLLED
Serine/threonine-protein kinase Chk1, sequence (O14757 whole entry): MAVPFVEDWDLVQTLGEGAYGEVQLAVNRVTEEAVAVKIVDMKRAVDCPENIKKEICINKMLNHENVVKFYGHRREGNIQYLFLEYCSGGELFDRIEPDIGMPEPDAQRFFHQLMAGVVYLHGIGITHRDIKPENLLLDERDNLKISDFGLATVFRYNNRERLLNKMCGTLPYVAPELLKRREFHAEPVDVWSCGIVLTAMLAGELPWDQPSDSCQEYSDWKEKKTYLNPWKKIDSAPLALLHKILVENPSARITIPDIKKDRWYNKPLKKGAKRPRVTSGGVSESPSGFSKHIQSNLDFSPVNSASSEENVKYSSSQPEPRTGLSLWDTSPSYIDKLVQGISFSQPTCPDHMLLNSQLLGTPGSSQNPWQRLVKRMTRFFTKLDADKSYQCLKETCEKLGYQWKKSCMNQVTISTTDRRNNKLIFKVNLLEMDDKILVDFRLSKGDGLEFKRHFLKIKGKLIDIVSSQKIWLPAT
Homeodomain-interacting protein kinase 4, sequence (Q8NE63 whole entry): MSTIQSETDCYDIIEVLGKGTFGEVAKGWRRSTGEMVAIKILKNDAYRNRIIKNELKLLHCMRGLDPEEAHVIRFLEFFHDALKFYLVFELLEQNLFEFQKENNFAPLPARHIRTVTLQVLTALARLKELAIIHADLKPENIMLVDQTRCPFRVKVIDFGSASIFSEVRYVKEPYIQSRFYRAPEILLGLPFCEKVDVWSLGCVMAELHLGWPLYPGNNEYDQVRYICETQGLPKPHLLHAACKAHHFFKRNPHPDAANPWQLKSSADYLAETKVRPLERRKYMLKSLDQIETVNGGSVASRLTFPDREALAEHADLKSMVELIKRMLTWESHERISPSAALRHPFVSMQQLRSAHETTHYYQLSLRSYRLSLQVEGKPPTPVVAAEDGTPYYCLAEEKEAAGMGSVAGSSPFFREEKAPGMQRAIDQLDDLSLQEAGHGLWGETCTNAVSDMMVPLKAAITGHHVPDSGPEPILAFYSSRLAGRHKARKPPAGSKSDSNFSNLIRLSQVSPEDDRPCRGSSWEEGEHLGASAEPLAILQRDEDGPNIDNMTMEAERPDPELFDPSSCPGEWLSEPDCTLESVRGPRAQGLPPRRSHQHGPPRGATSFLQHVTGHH
CDK9/cyclin T1, sequence (O60563 whole entry): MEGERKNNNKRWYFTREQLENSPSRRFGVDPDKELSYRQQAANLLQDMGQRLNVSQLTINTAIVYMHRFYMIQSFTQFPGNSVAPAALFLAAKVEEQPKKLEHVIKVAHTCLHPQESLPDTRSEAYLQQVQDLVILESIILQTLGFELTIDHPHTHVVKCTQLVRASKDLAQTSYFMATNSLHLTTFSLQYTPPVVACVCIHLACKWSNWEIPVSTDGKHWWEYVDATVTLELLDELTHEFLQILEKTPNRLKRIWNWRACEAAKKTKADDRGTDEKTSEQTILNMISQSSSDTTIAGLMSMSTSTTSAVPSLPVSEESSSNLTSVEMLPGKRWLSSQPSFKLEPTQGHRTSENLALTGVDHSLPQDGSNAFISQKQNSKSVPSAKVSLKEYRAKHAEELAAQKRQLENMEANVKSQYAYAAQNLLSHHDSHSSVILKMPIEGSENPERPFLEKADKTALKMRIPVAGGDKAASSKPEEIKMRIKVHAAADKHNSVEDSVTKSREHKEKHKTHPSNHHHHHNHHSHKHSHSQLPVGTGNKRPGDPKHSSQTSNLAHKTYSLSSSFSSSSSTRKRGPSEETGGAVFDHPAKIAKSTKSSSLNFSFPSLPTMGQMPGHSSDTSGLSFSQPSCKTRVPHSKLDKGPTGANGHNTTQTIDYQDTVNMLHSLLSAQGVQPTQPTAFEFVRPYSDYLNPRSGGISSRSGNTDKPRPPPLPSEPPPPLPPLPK
CDK9/cyclin T1, sequence (P50750 whole entry): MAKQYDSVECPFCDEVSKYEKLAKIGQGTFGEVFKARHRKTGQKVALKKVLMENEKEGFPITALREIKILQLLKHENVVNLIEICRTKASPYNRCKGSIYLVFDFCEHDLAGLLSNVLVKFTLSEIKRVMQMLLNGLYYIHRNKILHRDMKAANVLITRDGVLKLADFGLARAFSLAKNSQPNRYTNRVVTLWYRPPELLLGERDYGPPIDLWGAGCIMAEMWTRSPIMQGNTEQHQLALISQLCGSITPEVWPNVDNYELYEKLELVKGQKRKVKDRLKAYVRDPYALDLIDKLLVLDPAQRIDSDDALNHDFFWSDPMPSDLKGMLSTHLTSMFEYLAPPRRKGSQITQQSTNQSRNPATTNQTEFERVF

`FC(F)(F)c1ccc(CNc2ccc(Cc3c[nH]c4ncc(Cl)cc34)cn2)cn1` [PEXIDARTINIB]: the outcome in data set [1] was Active.
For the molecule `COc1ncc(F)cc1CNc1ccc(Cc2c[nH]c3ncc(C)cc23)c(F)n1` [PLX-5622], the concentration for half-maximal inhibition (IC50) in data set [2], in data set [3], in [4], in [15], in data set [16] and in data set [18] was above 1000 nM throughout. The result in data set [5], in data set [14] and in [17] was Active. Moreover, the Activity in data set [6] came out at 0.086 RPKM; in data set [7], 14.33 RPKM; in data set [8], 0.239 RPKM; in data set [9], 0 RPKM; in data set [11], 14; in [12] it was 96.141%. The molecule also displayed an Activity in [13] of 111.226 RPKM. Further, in data set [10], the Flu intensity was 0.747 a.u.

Broadly, the IC50 is the point on the concentration scale where inhibition reaches its midpoint.

The record behind these values is ChEMBL document CHEMBL5649170, “Sustained microglial depletion with CSF1R inhibitor impairs parenchymal plaque development in an Alzheimer's disease model” (Nat Commun, 2019).
